The text below walks through data of ChEMBL document CHEMBL2034832, “12-N-Methylated 5,6-dihydrobenzo[c]acridine derivatives: a new class of highly selective ligands for c-myc G-quadruplex DNA” (Eur J Med Chem, 2012).

Activity calls are given as the source filed them. No cut-off for these calls is given here.

The first assay deals with Nucleic Acid. Description: Binding affinity to c-myc quadruplex DNA Pu27 assessed as conformational change up to 10 uM by circular dichroism in the absence of 100 mM K+. The format is nucleic-acid assay. In short, it runs like this: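 K+-free CD: 1 μM Pu27 in 10 mM Tris-HCl pH 7.2 with ligand at 0, 3, 5 or 10 μM, co-annealed (95 °C 5 min, slow cool, 4 °C overnight). Spectra recorded at 25 °C over 230–430 nm, 1 cm cell, two scans averaged, buffer baseline subtracted.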
Take `CCN(CC)CCOc1c(OC)ccc2nc3c(cc12)CCc1cc2c(cc1-3)OCO2`: the outcome was Active.

For `CCN(CC)CCCOc1c(OC)ccc2nc3c(cc12)CCc1cc(OC)c(OC)cc1-3`, the result was Active.

In the case of `COc1cc2c(cc1OC)-c1c(cc3c(OCCCN4CCCC4)c(OC)ccc3[n+]1C)CC2`, the result was Active.

As for `COc1ccc2c(cc3c([n+]2C)-c2cc4c(cc2CC3)OCO4)c1OCCCNC1CCCCC1`, the outcome was Active.

As for `COc1ccc2c(cc3c([n+]2C)-c2cc4c(cc2CC3)OCO4)c1OCCCN1CCCCC1`, the result was Active.

As to `CCN(CC)CCCOc1c(OC)ccc2c1cc1c([n+]2C)-c2cc3c(cc2CC1)OCO3`, the result was Active.

The target in the next assay is Nucleic Acid. The assay can be described thus: Binding affinity to immobilised c-myc quadruplex DNA G4 by SPR assay. The format is nucleic-acid assay. In short, it runs like this: (§1)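 SPR: biotinylated DNA captured (~1000 RU) on GLH chip, blank reference cell. Running buffer 50 mM Tris-HCl pH 7.2, 100 mM KCl. Ligand at 0.3125–10 μM injected at 100 μL/min, 400 s association and 400 s dissociation, 25 °C; NaOH regeneration. KD by equilibrium analysis; mean ± SD of at least two runs.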
`CCN(CC)CCOc1c(OC)ccc2nc3c(cc12)CCc1cc2c(cc1-3)OCO2` registered a Kd of 2.6 µM.

Compound `CCN(CC)CCCOc1c(OC)ccc2nc3c(cc12)CCc1cc(OC)c(OC)cc1-3` had a dissociation constant Kd of 4.4 µM.

The compound `COc1cc2c(cc1OC)-c1c(cc3c(OCCCN4CCCC4)c(OC)ccc3[n+]1C)CC2` yielded a Kd of 0.6 µM.

`COc1ccc2c(cc3c([n+]2C)-c2cc4c(cc2CC3)OCO4)c1OCCCNC1CCCCC1` returned a Kd of 1.2 µM.

`COc1ccc2c(cc3c([n+]2C)-c2cc4c(cc2CC3)OCO4)c1OCCCN1CCCCC1`: the Kd was 0.6 µM.

Turning to `CCN(CC)CCCOc1c(OC)ccc2c1cc1c([n+]2C)-c2cc3c(cc2CC1)OCO3`, the affinity, expressed as Kd, was 0.6 µM.

The next assay has as its system Nucleic Acid. The assay can be described thus: Binding affinity to duplex DNA F10T assessed as change in melting temperature at 2 uM by FRET-melting assay. Type of assay: nucleic-acid assay. In short, it runs like this: (§2)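 FRET melting of 0.2 μM dual-labelled oligo (FPu18T, FAM/TAMRA c-myc G-quadruplex; or F10T, HEG-linked hairpin duplex) in 10 mM Tris-HCl pH 7.2, 0.2 mM KCl, with or without 2 μM ligand. Excitation 470 nm, emission 530 nm, read every 1 °C from 37–99 °C after 30 s hold. ΔTm = Tm(DNA+ligand) − Tm(DNA); mean ± SD of at least three runs.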
Turning to `CCN(CC)CCOc1c(OC)ccc2nc3c(cc12)CCc1cc2c(cc1-3)OCO2`, the thermal shift (ΔTm) came out at 1.6 °C.

As to `CCN(CC)CCCOc1c(OC)ccc2nc3c(cc12)CCc1cc(OC)c(OC)cc1-3`, the ΔTm is 0.4 °C.

For the compound `COc1cc2c(cc1OC)-c1c(cc3c(OCCCN4CCCC4)c(OC)ccc3[n+]1C)CC2`, the shift in melting temperature (ΔTm) is 1.4 °C.

In the case of `COc1ccc2c(cc3c([n+]2C)-c2cc4c(cc2CC3)OCO4)c1OCCCNC1CCCCC1`, the thermal shift (ΔTm) turned out to be 0.9 °C.

On to `COc1ccc2c(cc3c([n+]2C)-c2cc4c(cc2CC3)OCO4)c1OCCCN1CCCCC1`, for which the ΔTm was found to be 0.5 °C.

With `CCN(CC)CCCOc1c(OC)ccc2c1cc1c([n+]2C)-c2cc3c(cc2CC1)OCO3`, the ΔTm amounted to 1.2 °C.

A further assay concerns Nucleic Acid. Description: Binding affinity to immobilised duplex DNA up to 10 uM by SPR assay. The format is nucleic-acid assay. In short, it runs like this: as §1
For the compound `CCN(CC)CCOc1c(OC)ccc2nc3c(cc12)CCc1cc2c(cc1-3)OCO2`, the outcome was inactive.

As for `CCN(CC)CCCOc1c(OC)ccc2nc3c(cc12)CCc1cc(OC)c(OC)cc1-3`, the outcome was inactive.

For the compound `COc1cc2c(cc1OC)-c1c(cc3c(OCCCN4CCCC4)c(OC)ccc3[n+]1C)CC2`, the outcome was inactive.

`COc1ccc2c(cc3c([n+]2C)-c2cc4c(cc2CC3)OCO4)c1OCCCNC1CCCCC1`: the result was inactive.

As to `COc1ccc2c(cc3c([n+]2C)-c2cc4c(cc2CC3)OCO4)c1OCCCN1CCCCC1`, the outcome was inactive.

In the case of `CCN(CC)CCCOc1c(OC)ccc2c1cc1c([n+]2C)-c2cc3c(cc2CC1)OCO3`, the outcome was inactive.

A further assay deals with Nucleic Acid. The assay can be described thus: Binding affinity to c-myc quadruplex DNA FPu18T assessed as change in melting temperature at 2 uM by FRET-melting assay in the presence of excess of ds26 duplex DNA. Type of assay: nucleic-acid assay. In short, it runs like this:
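Competition FRET melting: 0.2 μM FPu18T with 2 μM ligand in 10 mM Tris-HCl pH 7.2, 0.2 mM KCl, plus varying amounts of unlabelled self-complementary ds26 duplex as competitor. Fluorescence at 470/530 nm recorded per 1 °C step over 37–99 °C.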
For the compound `CCN(CC)CCOc1c(OC)ccc2nc3c(cc12)CCc1cc2c(cc1-3)OCO2`, the outcome was Active.

Turning to `CCN(CC)CCCOc1c(OC)ccc2nc3c(cc12)CCc1cc(OC)c(OC)cc1-3`, the result was Active.

Turning to `COc1cc2c(cc1OC)-c1c(cc3c(OCCCN4CCCC4)c(OC)ccc3[n+]1C)CC2`, the result was Active.

With `COc1ccc2c(cc3c([n+]2C)-c2cc4c(cc2CC3)OCO4)c1OCCCNC1CCCCC1`, the result was Active.

For the compound `COc1ccc2c(cc3c([n+]2C)-c2cc4c(cc2CC3)OCO4)c1OCCCN1CCCCC1`, the result was Active.

As to `CCN(CC)CCCOc1c(OC)ccc2c1cc1c([n+]2C)-c2cc3c(cc2CC1)OCO3`, the outcome was Active.

In the next assay the test system is Nucleic Acid. Description: Binding affinity to c-myc quadruplex DNA Pu27 assessed as conformational change up to 10 uM by circular dichroism in the presence of 100 mM K+. The format is nucleic-acid assay. In short, it runs like this: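 CD titration of 1 μM Pu27, annealed (95 °C 5 min, slow cool, 4 °C overnight) in 10 mM Tris-HCl pH 7.2, 100 mM KCl. Ligand added stepwise (0.5–10 eq.) at 25 °C, ≥10 min equilibration per addition. Spectra 230–430 nm, 1 cm cell, average of two scans, buffer baseline subtracted.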
In the case of `CCN(CC)CCOc1c(OC)ccc2nc3c(cc12)CCc1cc2c(cc1-3)OCO2`, the outcome was Active.

As to `CCN(CC)CCCOc1c(OC)ccc2nc3c(cc12)CCc1cc(OC)c(OC)cc1-3`, the result was Active.

As to `COc1cc2c(cc1OC)-c1c(cc3c(OCCCN4CCCC4)c(OC)ccc3[n+]1C)CC2`, the outcome was Active.

For the compound `COc1ccc2c(cc3c([n+]2C)-c2cc4c(cc2CC3)OCO4)c1OCCCNC1CCCCC1`, the outcome was Active.

For the compound `COc1ccc2c(cc3c([n+]2C)-c2cc4c(cc2CC3)OCO4)c1OCCCN1CCCCC1`, the outcome was Active.

For the compound `CCN(CC)CCCOc1c(OC)ccc2c1cc1c([n+]2C)-c2cc3c(cc2CC1)OCO3`, the outcome was Active.

A further assay relates to Nucleic Acid. The assay can be described thus: Binding affinity to c-myc quadruplex DNA FPu18T assessed as change in melting temperature at 2 uM by FRET-melting assay. The format is nucleic-acid assay. In short, it runs like this: as §2
`CCN(CC)CCOc1c(OC)ccc2nc3c(cc12)CCc1cc2c(cc1-3)OCO2`: the ΔTm came out at 6.3 °C.

As for `CCN(CC)CCCOc1c(OC)ccc2nc3c(cc12)CCc1cc(OC)c(OC)cc1-3`, the ΔTm stood at 11.2 °C.

With `COc1cc2c(cc1OC)-c1c(cc3c(OCCCN4CCCC4)c(OC)ccc3[n+]1C)CC2`, the ΔTm amounted to 25.4 °C.

As for `COc1ccc2c(cc3c([n+]2C)-c2cc4c(cc2CC3)OCO4)c1OCCCNC1CCCCC1`, the thermal shift (ΔTm) turned out to be 11.6 °C.

`COc1ccc2c(cc3c([n+]2C)-c2cc4c(cc2CC3)OCO4)c1OCCCN1CCCCC1`: the ΔTm amounted to 21.4 °C.

`CCN(CC)CCCOc1c(OC)ccc2c1cc1c([n+]2C)-c2cc3c(cc2CC1)OCO3`: the thermal shift (ΔTm) worked out at 21.8 °C.

The target in the next assay is Nucleic Acid. Description: Binding affinity to c-myc quadruplex DNA Pu27 assessed as inhibition of c-myc amplification by PCR-stop assay. Type of assay: nucleic-acid assay. In short, it runs like this: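 Pu27 template with partly complementary primer, 10 μM each, […], 2.5 U Taq and ligand at 1, 5, 10 or 25 μM (one series 50 μM). Cycling: 94 °C 2 min, then 30 × (94 °C, 58 °C, 72 °C, 30 s each). Products run on 16% native PAGE, GelRed stain; IC50 for 50% loss of amplification.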
As for `CCN(CC)CCOc1c(OC)ccc2nc3c(cc12)CCc1cc2c(cc1-3)OCO2`, the IC50 is over 50 µM.

As to `CCN(CC)CCCOc1c(OC)ccc2nc3c(cc12)CCc1cc(OC)c(OC)cc1-3`, the IC50 was over 50 µM.

For the compound `COc1cc2c(cc1OC)-c1c(cc3c(OCCCN4CCCC4)c(OC)ccc3[n+]1C)CC2`, the half-maximal inhibitory concentration (IC50) was 4.7 µM.

On to `COc1ccc2c(cc3c([n+]2C)-c2cc4c(cc2CC3)OCO4)c1OCCCNC1CCCCC1`, for which the IC50 came out at 14 µM.

For `COc1ccc2c(cc3c([n+]2C)-c2cc4c(cc2CC3)OCO4)c1OCCCN1CCCCC1`, the IC50 amounted to 5.4 µM.

For the compound `CCN(CC)CCCOc1c(OC)ccc2c1cc1c([n+]2C)-c2cc3c(cc2CC1)OCO3`, the IC50 was found to be 7.5 µM.
